Measurements taken from ChEMBL document CHEMBL1153423, “Identification and characterization of small molecule inhibitors of a class I histone deacetylase from Plasmodium falciparum” (J Med Chem, 2009).

T1: Histone deacetylase (Plasmodium falciparum, UniProt Q9XYC7)
T1 sequence (Q9XYC7 whole entry): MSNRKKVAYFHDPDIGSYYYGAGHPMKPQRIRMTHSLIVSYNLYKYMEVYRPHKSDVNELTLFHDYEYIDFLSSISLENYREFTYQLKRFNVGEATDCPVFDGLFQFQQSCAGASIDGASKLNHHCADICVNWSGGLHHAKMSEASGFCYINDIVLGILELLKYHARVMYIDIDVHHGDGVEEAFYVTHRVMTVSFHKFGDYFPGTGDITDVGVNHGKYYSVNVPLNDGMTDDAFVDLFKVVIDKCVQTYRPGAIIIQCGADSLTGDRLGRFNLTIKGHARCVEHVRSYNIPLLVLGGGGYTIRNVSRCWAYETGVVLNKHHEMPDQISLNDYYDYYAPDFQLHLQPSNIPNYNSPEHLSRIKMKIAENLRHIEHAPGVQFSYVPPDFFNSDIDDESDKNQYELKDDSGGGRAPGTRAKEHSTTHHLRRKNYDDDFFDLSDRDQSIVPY

B1: Histone deacetylase (Plasmodium falciparum), Q9XYC7 (protein)
chain: T1 sequence (Q9XYC7 whole entry)

How the values were obtained:
[1] = Growth inhibition of human MM1S cells; format: cell-based; conditions: mm1.s
MM1.S = test: Inhibition of histone acetylation in human MM1S cells at 0.2 uM relative to untreated control; format: functional
Histone deacetylase = target: T1, Histone deacetylase; test: Inhibition of Plasmodium falciparum HDAC1 expressed in Drosophila melanogaster S2 cells; format: cell-based
Summary of the method: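 Recombinant pfHDAC-1 cDNA carrying a C-terminal HPC4 epitope tag was expressed in Drosophila S2 cells. A stable pool was selected with blasticidin after co-transfection, and the enzyme was purified via the HPC4 tag. Substrate characterisation used the fluorogenic peptide Ac-Leu-Gly-Lys(Ac)-AMC, with a Michaelis–Menten fit.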

Plasmodium falciparum = test: Antimalarial activity against Plasmodium falciparum 3D7 by [3H]hypoxanthine uptake; format: functional, organism-based
[2] = substrate: Cc1cc(=O)oc2cc(NC(=O)[C@H](CCCCNC(=O)C(F)(F)F)NC(=O)OC(C)(C)C)ccc12; test: (§1) Activity of Plasmodium falciparum HDAC1 expressed in Drosophila melanogaster S2 cells by Michaelis-Menten method; format: cell-based
Summary of the method: (§2)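 pfHDAC-1 cDNA with a C-terminal HPC4 epitope tag was expressed in a stable blasticidin-selected Drosophila S2 pool and purified through the tag. Activity was measured on the acetyl-lysine AMC peptide substrates Ac-Leu-Gly-Lys(Ac)-AMC and Boc-Lys(trifluoroacetyl)-AMC. kcat and apparent Km were obtained by fitting the Michaelis–Menten model to the rate data.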

[3] = substrate: CC(=O)NCCCC[C@H](NC(=O)CNC(=O)[C@H](CC(C)C)NC(C)=O)C(=O)Nc1ccc2c(C)cc(=O)oc2c1; test: as §1; format: cell-based; summary of the method: as §2

Row | Molecule | Activity [1] | fold change (FC) (MM1.S) | IC50 (Histone deacetylase) [nM] | IC50 (Plasmodium falciparum) [nM] | Km [2] | kcat [2] | Km [3] [µM] | kcat [3] [s⁻¹]
1 | O=C(CCCCCC(=O)NN/C=C/c1ccccc1Br)NO | Non-toxic | 1.1 | 37 | 15 |  |  |  | 
2 | CN(C)c1ccc(/C=C/NNC(=O)CCCCCC(=O)NO)c(O)c1 | Non-toxic | 1.2 | 37 | 24 |  |  |  | 
3 | O=C(CCCCCC(=O)NN/C=C/c1cccc(O)c1)NO | Non-toxic | 1.2 | 59 | 99 |  |  |  | 
4 | O=C(CCCCCC(=O)NN/C=C/c1cc2c(cc1Br)OCO2)NO | Non-toxic | 1 | 20 | 59 |  |  |  | 
5 | O=C(CCCCCC(=O)NN/C=C/c1c(O)ccc2ccccc12)NO | Non-toxic | 1 | 41 | 20 |  |  |  | 
6 | COc1cc(/C=C/NNC(=O)CCCCCC(=O)NO)c(Br)cc1O | Non-toxic | 1 | 59 | 47 |  |  |  | 
7 | O=C(CCCCCC(=O)NN/C=C/c1cc(O)ccc1Br)NO | Non-toxic | 1 | 49 | 35 |  |  |  | 
8 | O=C(CCCCCC(=O)NN/C=C/c1cccnc1Br)NO | Non-toxic | 0.9 | 36 | 22 |  |  |  | 
9 | O=C(CCCCCCC(=O)NN/C=C/c1c(O)cc(O)cc1O)NO | Non-toxic | 1.1 | 43 | 50 |  |  |  | 
10 | COc1ccc(Br)c(/C=C/NNC(=O)CCCCCC(=O)NO)c1 | Non-toxic | 1.1 | 22 | > 500 |  |  |  | 
11 | CCC(=O)CCCCC[C@@H]1NC(=O)[C@H]2CCCCN2C(=O)[C@H]([C@@H](C)CC)NC(=O)[C@H](Cc2cn(OC)c3ccccc23)NC1=O [APICIDIN] |  |  |  | 33 |  |  |  | 
12 | Nc1ccccc1NC(=O)c1ccc(CNC(=O)OCc2cccnc2)cc1 [ENTINOSTAT] |  |  |  | > 10000 |  |  |  | 
13 | CC(/C=C/C(=O)NO)=C\[C@@H](C)C(=O)c1ccc(N(C)C)cc1 [TRICHOSTATIN] |  |  | 0.6 | 16 |  |  |  | 
14 | Cc1[nH]c2ccccc2c1CCNCc1ccc(/C=C/C(=O)NO)cc1 [PANOBINOSTAT] |  |  |  | 21 |  |  |  | 
15 | O=C(CCCCCC(=O)NN/C=C/c1ccc(-n2ccnc2)cc1)NO | Non-toxic | 1 | 15 | 57 |  |  |  | 
16 | COc1cc(/C=C/NNC(=O)CCCCC(=O)NO)c(Br)cc1O | Non-toxic | 1.2 | 59 | 498 |  |  |  | 
17 | O=C(CCCCC(=O)NN/C=C/c1ccc(O)cc1Br)NO | Non-toxic | 1.1 | 106 | 53 |  |  |  | 
18 | O=C(CCCCCCC(=O)NN/C=C/c1cc(O)ccc1O)NO | Non-toxic | 1.1 | 110 | 142 |  |  |  | 
19 | O=C1CCc2c(ccc3ccccc23)O1 [SPLITOMICIN] |  |  | > 10000 | > 10000 |  |  |  | 
20 | O=C(CCCCCC(=O)NN/C=C/c1ccccc1Cl)NO | Non-toxic | 0.9 | 90 | 288 |  |  |  | 
21 | O=C(CCCCC(=O)NN/C=C/c1cc(O)ccc1Br)NO | Non-toxic | 1.1 | 89 | 30 |  |  |  | 
22 | B1 |  |  |  |  | Not Active | Not Active | 30 | 0.19
